High-throughput results deposited in PubChem by several laboratories.
Pf gamet viab – inhibitors of late stage P. falciparum gametocyte viability; inhibition, % at 10.9 µM; 150,000 compounds, 0.065% hits; P. falciparum stage V gametocytes, ATP luminescence, 24 h;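 active = inhibition above the mean plus 3 SD of compounds within the control limits, set per campaign, cut at about 38% in these data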;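 note: 0% = DMSO wells and 100% = medium only without gametocytes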
FLuc inh counter – counter-screen for luciferase assay inhibitors: firefly luciferase inhibition. AID 1006. ATPLite firefly luciferase biochemical luminescence, 10 min. P08659. 200,000 compounds, 1.5% hits. inhibition, % at 10 µM;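 active = inhibition above about 50% when tested at 10 µM, limit read from the data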
Target sequence (P08659 whole entry, looked up): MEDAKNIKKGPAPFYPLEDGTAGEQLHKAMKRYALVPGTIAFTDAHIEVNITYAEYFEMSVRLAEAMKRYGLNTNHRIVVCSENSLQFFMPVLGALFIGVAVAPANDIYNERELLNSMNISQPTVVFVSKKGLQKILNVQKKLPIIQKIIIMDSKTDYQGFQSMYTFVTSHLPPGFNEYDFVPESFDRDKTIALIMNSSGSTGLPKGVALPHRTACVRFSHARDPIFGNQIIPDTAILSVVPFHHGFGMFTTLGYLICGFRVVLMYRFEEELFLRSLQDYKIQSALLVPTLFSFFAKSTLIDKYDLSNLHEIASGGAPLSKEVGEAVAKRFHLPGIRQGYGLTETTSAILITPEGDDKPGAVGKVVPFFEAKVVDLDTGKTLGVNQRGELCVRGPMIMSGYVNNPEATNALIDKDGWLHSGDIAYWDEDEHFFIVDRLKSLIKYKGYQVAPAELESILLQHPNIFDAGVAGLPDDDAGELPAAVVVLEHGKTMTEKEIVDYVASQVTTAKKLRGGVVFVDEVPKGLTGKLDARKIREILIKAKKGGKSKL
FLuc stim CS – affects firefly luciferase, flagging false hits in luciferase stimulation screens; ATPlite luciferase biochemical, luminescence, 10 min; 0 = ATP-free wells, 1 = DMSO control; activation factor at 10 µM; 200,000 tested, under 10 active; AID 1027;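 active = luciferase activation factor, scaled between plate controls, of at least 2 with compound at 10 µM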
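test system = cell-free luciferase reagent | medium = PBS as buffer for the ATP substrate | dosing = test compounds dosed from 2 mM stocks in 100% DMSO | incubation = 10 min at ambient temperature | detection = luminescence measurement of luciferase light output | benchmarks = low control with PBS replacing ATP, high control enzyme plus ATP without compound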
APP 5'UTR act – APP 5'UTR luciferase reporter activation. 190,000 compounds, 1% hits. SH-SY5Y APP 5'UTR luciferase reporter, luminescence; zero percent = DMSO vehicle wells. AID 1276. activation, % at 2 µM;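 active = activation above a set limit, based on mean plus 3 SD of controls, cut at about 140% in these data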
STAT1 act – increases IFN-gamma driven STAT1 reporter signal | NIH 3T3 STAT1-luciferase reporter, luminescence; 100% = IFN-gamma alone, no compound | AID 932 | 200,000 compounds, 2.6% hits | activation (% of control), % at 5.5 µM;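 active = activation above the screen-wide mean activation plus 3 SD, cut at about 130% in these data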;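 note: raw ratio to IFN-gamma control signal so 100% means no change and 0% no light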
NF-kB expr up – raises NF-kB expression in human neuronal cells; NF-kB reporter expression; active compounds read high; fold change at 12.5 µM; 190,000 compounds, 1.6% hits; AID 1239; in the data active = fold change above about 3.3
STAT1 activ conf – confirmation of STAT1 signaling activators; shares compounds with STAT1 act; NIH 3T3 STAT1-luciferase reporter, IFN-gamma potentiation, luminescence; 100% = IFN-gamma EC80 alone, no compound; 1,200 compounds, 97% hits; AID 1262; activation (% of control), % at 5.7 µM;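 active = activation above a set limit carried over from the earlier primary STAT1 screen, cut at about 140% in these data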;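 note: simple ratio to median IFN-gamma plus DMSO wells so 0% means no light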
NFkB act – NF-kappaB activation in STAT1 activator counter-screen; shares compounds with STAT1 act; HEK293T NF-kB luciferase reporter, TNF-alpha stimulated, luminescence; 100% = TNF-alpha with vehicle only; activation (% of control), % at 5.7 µM; 1,200 compounds, 43% hits;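 active = activation above the mean of solvent-only control wells plus 3 SD, set per campaign, cut at about 130% in these data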;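 note: TNF-alpha given at a submaximal dose yielding about 80% of full reporter signal; values are well signal over median control so 100% means no change and 0% no light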
STAT3 act STAT1c – human STAT3 activation in STAT1 activator counter-screen | shares compounds with STAT1 act | U3A cells STAT3-luciferase reporter, IL-6, luminescence; cells lack STAT1; 100 = IL-6 alone, no compound effect | activation (% of control), % at 5.7 µM | 1,200 compounds, 46% hits | AID 1316;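 active = activation above the solvent-only control well mean plus 3 SD, set per plate batch, cut at about 110% in these data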;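 note: 0% = no luminescence and 100% = median IL-6 plus DMSO wells; higher means more STAT3 reporter activation so hits are non-selective activators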
An asterisk follows results filed as active. Hits are enriched below; roughly 3.5% of the tested compounds scored in any of these assays.

How did Cc1ccc2nc(-c3ccc(NC(=O)CN4C(=O)c5ccccc5C4=O)cc3)sc2c1 do in these assays?
Pf gamet viab: -20.9; FLuc inh counter: 37.5; FLuc stim CS: 0.6; APP 5'UTR act: 113.5; STAT1 act: 162.1*; NF-kB expr up: 1.66; STAT1 activ conf: 180.3*; NFkB act: 129.9; STAT3 act STAT1c: 117.9*

What do the screens show for `CS(=O)(=O)N1CCN(c2ccc(NC(=S)NC(=O)c3cccs3)cc2)CC1`?
Pf gamet viab: 2.4; FLuc inh counter: 3.5; FLuc stim CS: 1; APP 5'UTR act: 13.9; STAT1 act: 99.7; NF-kB expr up: 1.18

What do the screens show for `COc1ccc(C(=O)NCc2ccccn2)cc1[N+](=O)[O-]`?
Pf gamet viab: 1.1; FLuc inh counter: 0.2; FLuc stim CS: 1; APP 5'UTR act: 9.5; STAT1 act: 95.2; NF-kB expr up: 1.47

What do the screens show for `COc1ccc2nc(Nc3ccccc3)sc2c1`?
Pf gamet viab: -6.5; FLuc inh counter: 77.2*; FLuc stim CS: 0.2; APP 5'UTR act: 111.0; STAT1 act: 150.8*; NF-kB expr up: 8.13*; STAT1 activ conf: 199.6*; NFkB act: 138.1*; STAT3 act STAT1c: 99.4

What do the screens show for `O=[N+]([O-])c1ccc(C2CN=C(Nc3ccccc3)S2)cc1` (configuration not stated)?
Pf gamet viab: -11.6; FLuc inh counter: -2.0; FLuc stim CS: 1; APP 5'UTR act: 8.7; STAT1 act: 107.6; NF-kB expr up: 1.62

Results for Cn1cccc1/C=C1\SC(=O)N(c2ccccc2)C1=O ?
FLuc inh counter: 51.5*; FLuc stim CS: 0.5; APP 5'UTR act: 117.4; STAT1 act: 159.4*; NF-kB expr up: 2.83; STAT1 activ conf: 190.4*; NFkB act: 128.6; STAT3 act STAT1c: 101.7

Results for Cc1nnc(SCC(=O)Nc2ccc(-c3nc4ccccc4s3)cc2)s1 ?
Pf gamet viab: 14.3; FLuc inh counter: 79.8*; FLuc stim CS: 0.2; APP 5'UTR act: 157.8*; STAT1 act: 156.3*; NF-kB expr up: 5.64*; STAT1 activ conf: 243.0*; NFkB act: 109.1; STAT3 act STAT1c: 85.6

How did O=C(NC1CC1)c1ccc(CS(=O)(=O)c2c(Cl)cccc2Cl)o1 do in these assays?
FLuc inh counter: -1.3; FLuc stim CS: 1; APP 5'UTR act: -0.7; STAT1 act: 96.8; NF-kB expr up: 1.02

Results for Cc1ccc(C(=O)CN(CCCC(N)=O)C(=O)c2ccncc2)cc1 ?
Pf gamet viab: -11.1

How did NC(=O)C1=C[C@H](C2CCCCC2)C[C@H](OCc2ccc(CO)cc2)O1 do in these assays?
Pf gamet viab: -17.1; FLuc inh counter: -3.4; FLuc stim CS: 1; APP 5'UTR act: 125.5; STAT1 act: 171.0*; NF-kB expr up: 3.84*; STAT1 activ conf: 162.9*; NFkB act: 141.7*; STAT3 act STAT1c: 163.5*

What do the screens show for `Cc1ccc(Nc2nc3ccccc3s2)cc1`?
Pf gamet viab: -16.6; FLuc inh counter: 49.8; FLuc stim CS: 0.5; APP 5'UTR act: 115.2; STAT1 act: 192.2*; NF-kB expr up: 1.33; STAT1 activ conf: 258.7*; NFkB act: 137.0*; STAT3 act STAT1c: 107.8

What do the screens show for `CCc1ccc(NC(=O)c2cnn(-c3ccccc3)c2C2CCNCC2)cc1`?
FLuc inh counter: -0.9; FLuc stim CS: 1; APP 5'UTR act: 13.1; STAT1 act: 107.3; NF-kB expr up: 0.82

What do the screens show for `O=C(NC(=S)Nc1ccc(N2CCOCC2)c(Cl)c1)c1cccs1`?
Pf gamet viab: -5.5; FLuc inh counter: 7.2; FLuc stim CS: 0.9; APP 5'UTR act: 73.0; STAT1 act: 109.7; NF-kB expr up: 1.13

Results for Cc1ccc(Nc2ncc3c(n2)CC(C)(C)CC3=O)cc1 ?
Pf gamet viab: -2.2; FLuc inh counter: 46.0; FLuc stim CS: 0.5; APP 5'UTR act: 157.9*; STAT1 act: 179.0*; NF-kB expr up: 5.15*; STAT1 activ conf: 194.4*; NFkB act: 138.7*; STAT3 act STAT1c: 118.9*

How did CCSc1nnc2nc3[nH]c4c(C)cccc4c3nn12 do in these assays?
Pf gamet viab: 36.1; FLuc inh counter: -3.5; FLuc stim CS: 1; APP 5'UTR act: 84.2; STAT1 act: 151.0*; NF-kB expr up: 2.03; STAT1 activ conf: 148.6*; NFkB act: 119.1; STAT3 act STAT1c: 123.3*

What do the screens show for `CC(=O)Nc1nc2ccc(Br)cc2s1`?
Pf gamet viab: -2.0; FLuc inh counter: -2.1; FLuc stim CS: 1; APP 5'UTR act: 32.3; STAT1 act: 173.6*; NF-kB expr up: 2.63; STAT1 activ conf: 205.2*; NFkB act: 141.3*; STAT3 act STAT1c: 112.2*

Results for c1ccc2c(c1)oc1c(Nc3ccc4c(c3)OCCO4)ncnc12 ?
FLuc inh counter: 27.8; FLuc stim CS: 0.7; APP 5'UTR act: 163.6*; STAT1 act: 179.9*; NF-kB expr up: 5.04*; STAT1 activ conf: 260.4*; NFkB act: 141.3*; STAT3 act STAT1c: 114.0*

Results for CCC1(c2ccc(F)cc2)NC(=O)N(CC(=O)Nc2ccc(-c3nc4ccc(C)cc4s3)cc2)C1=O (configuration not stated) ?
Pf gamet viab: -15.7; FLuc inh counter: 27.4; FLuc stim CS: 0.7; APP 5'UTR act: 214.0*; STAT1 act: 169.4*; NF-kB expr up: 1.06; STAT1 activ conf: 201.4*; NFkB act: 133.0; STAT3 act STAT1c: 112.5*

What do the screens show for `CC(C)[C@H](Nc1ncnc2c1oc1ccccc12)C(=O)O`?
Pf gamet viab: 12.6

Results for COc1ccc(CN(C)CC(=O)Nc2cccc(S(N)(=O)=O)c2)c(OC)c1OC ?
Pf gamet viab: -13.0; FLuc inh counter: -1.9; FLuc stim CS: 1; APP 5'UTR act: 2.2; STAT1 act: 92.1; NF-kB expr up: 1.34

How did CN(C)c1ccc(/C=N/NC(=O)CCCO)cc1 do in these assays?
Pf gamet viab: 3.5; FLuc inh counter: 6.9; FLuc stim CS: 0.9; APP 5'UTR act: 1.1; STAT1 act: 113.3; NF-kB expr up: 2.28

How did O=c1c2ccccc2nc2ccc(N3CCOCC3)nn12 do in these assays?
Pf gamet viab: 14.7; FLuc inh counter: 25.5; FLuc stim CS: 0.7; APP 5'UTR act: 19.7; STAT1 act: 111.9; NF-kB expr up: 1.68
